According to ChEMBL document CHEMBL1156929, “Synthesis, biological evaluation, and molecular modeling of 1-benzyl-1H-imidazoles as selective inhibitors of aldosterone synthase (CYP11B2)” (J Med Chem, 2010):
pIC50: −log10 of the molar value.

Key:
[1] = biological target: T1, Cytochrome P450 11B2, mitochondrial (Homo sapiens, UniProt P19099); assay: Inhibition of human CYP11B2 expressed in chinese hamster V79 cells; type: cell-based
T1 sequence (P19099 whole entry): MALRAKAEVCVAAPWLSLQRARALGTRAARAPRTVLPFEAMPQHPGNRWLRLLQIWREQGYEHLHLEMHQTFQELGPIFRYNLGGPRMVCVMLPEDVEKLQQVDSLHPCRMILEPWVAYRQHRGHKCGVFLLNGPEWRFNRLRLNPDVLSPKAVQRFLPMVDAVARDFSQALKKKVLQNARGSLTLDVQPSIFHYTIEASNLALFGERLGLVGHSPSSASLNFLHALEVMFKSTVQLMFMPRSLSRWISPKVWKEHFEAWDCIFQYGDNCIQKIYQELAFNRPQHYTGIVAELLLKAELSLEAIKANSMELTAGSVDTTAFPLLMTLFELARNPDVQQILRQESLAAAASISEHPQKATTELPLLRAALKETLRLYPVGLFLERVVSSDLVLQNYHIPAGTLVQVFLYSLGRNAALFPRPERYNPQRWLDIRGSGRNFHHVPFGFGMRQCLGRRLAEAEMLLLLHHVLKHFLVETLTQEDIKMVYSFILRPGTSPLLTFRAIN
Summary of the method: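 Confluent V79 cells stably overexpressing human CYP11B2, 37 °C, 5% CO2. […] Steroids were extracted from medium with diethylether at pH 10.5 and quantified by HPLC (UV 243 nm) using peak-area ratios to methylprednisolone internal standard. IC50 from at least five concentrations, fitted to vi = v0/(1+I/IC50).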

[2] = biological target: T2, Cytochrome P450 11B1, mitochondrial (Homo sapiens, UniProt P15538); assay: Inhibition of human CYP11B1 expressed in chinese hamster V79 cells; type: cell-based; settings: for pIC50: read-out: IC50; for IC50: read-out: pIC50 (converted)
T2 sequence (P15538 whole entry): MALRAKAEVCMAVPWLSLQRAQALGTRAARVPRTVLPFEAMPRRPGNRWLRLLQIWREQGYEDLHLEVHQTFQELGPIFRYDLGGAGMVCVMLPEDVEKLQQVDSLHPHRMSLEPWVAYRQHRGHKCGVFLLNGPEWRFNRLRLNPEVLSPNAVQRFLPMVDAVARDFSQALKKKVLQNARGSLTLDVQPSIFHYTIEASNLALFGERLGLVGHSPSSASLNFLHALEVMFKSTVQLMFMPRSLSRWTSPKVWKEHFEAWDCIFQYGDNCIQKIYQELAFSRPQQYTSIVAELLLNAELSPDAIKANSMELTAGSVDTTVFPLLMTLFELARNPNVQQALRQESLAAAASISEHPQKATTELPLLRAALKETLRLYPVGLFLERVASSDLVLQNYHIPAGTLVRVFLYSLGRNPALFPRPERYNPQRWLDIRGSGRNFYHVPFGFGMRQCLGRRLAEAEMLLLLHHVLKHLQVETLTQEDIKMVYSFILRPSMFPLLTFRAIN

Structure (SMILES)	pIC50 ([1]; read-out: IC50)	pIC50 [2]	pIC50 [1]	IC50 [2]
Cc1cncn1Cc1ccc(C#N)cc1	7.92			
N#Cc1cccc(Cn2ccnc2)c1	< 6.00	< 6.00	< 6.00	
Brc1ccc(Cn2ccnc2)cc1	6.32	6.68		
N#Cc1ccc(Cn2ccnc2)cc1	6.43	6.43		
Fc1ccc(Cn2ccnc2)cc1	6.48	6.31		
Clc1ccc(Cn2ccnc2)cc1	< 6.00	< 6.00	< 6.00	
c1ccc(Cn2cncc2-c2ccccc2)cc1	7.96	8.32		
OCc1ccc(Cn2ccnc2)cc1	< 6.00	6.16	< 6.00	
OCCCc1cncn1Cc1ccc(F)cc1	7.80			
COc1ccc(Cn2cncc2-c2ccccc2)cc1	7.85	7.96		
COC(=O)c1cncn1Cc1ccc(C#N)cc1	8.15			
Clc1ccc(Cn2cncc2-c2ccccc2)cc1	8.24	7.60		
Brc1ccc(Cn2cncc2-c2ccccc2)cc1	8.29	8.15		
OCc1cccc(Cn2ccnc2)c1	5.93	6.69		
Nc1cccc(Cn2ccnc2)c1	6.22	6.41		
COc1ccc(Cn2cncc2CCCO)cc1	7.23			
N#Cc1ccc(Cn2cncc2-c2ccccc2)cc1		7.55		
Nc1ccc(Cn2ccnc2)cc1	< 6.00	6.63	< 6.00	
Fc1cccc(Cn2ccnc2)c1	6.09	6.69		
Brc1cccc(Cn2ccnc2)c1	6.44	6.84		
N#Cc1ccc(Cn2cncc2CCCO)cc1	7.89	7.32		

Structure (SMILES)	pIC50 ([1]; read-out: IC50)	pIC50 [2]	pIC50 [1]	IC50 [2]
OCCCc1cncn1Cc1ccc(Cl)cc1	7.26	7.36		
N#Cc1ccc(Cn2cncc2-c2cccc(F)c2)cc1				32.4 nM
N#Cc1ccc(Cn2cncc2-c2ccc(F)cc2)cc1	7.60	7.57		
OCCCc1cncn1Cc1ccc(Br)cc1	8.21	7.74		
N#Cc1ccc(Cn2cncc2Br)cc1	7.64	7.14		
N#Cc1ccc(Cn2cncc2CO)cc1	7.54			282 nM
N#Cc1ccc(Cn2cncc2-c2ccncc2)cc1	6.39	6.51		
N#Cc1ccc(Cn2cncc2-c2ccccc2F)cc1	8.64	7.70		
COC(=O)CCc1cncn1Cc1ccc(F)cc1	7.30	6.98		
COC(=O)CCc1cncn1Cc1ccc(Cl)cc1	6.75	6.91		
COC(=O)CCc1cncn1Cc1ccc(OC)cc1	6.92	6.95		
Cc1ccc(-c2cncn2Cc2ccc(C#N)cc2)cc1	6.93	6.89		
Cc1cccc(-c2cncn2Cc2ccc(C#N)cc2)c1	8.28	8.21		
COC(=O)CCc1cncn1Cc1ccccc1	6.71	6.49		
Clc1cccc(Cn2ccnc2)c1	6.34	6.82		
Fc1ccc(Cn2cncc2-c2ccccc2)cc1	7.96	7.80		
Cc1ccccc1-c1cncn1Cc1ccc(C#N)cc1	8.43	8.24		
OCCCc1cncn1Cc1ccccc1	6.54	6.74		
c1ccc(Cn2ccnc2)cc1 [BENZYLIMIDAZOLE]	5.74	6.15		
CCOC(=O)c1cncn1[C@H](C)c1ccccc1 [ETOMIDATE]	8.77			
